Source: ChEMBL document CHEMBL1649560, “Beta-lactamase-mediated beta-lactam resistance in Campylobacter species: prevalence of Cj0299 (bla OXA-61) and evidence for a novel beta-Lactamase in C. jejuni” (2009)
In brackets after ≈: the same amount, converted by molar mass.

system: Campylobacter jejuni; test: Antibacterial activity against bla gene-negative and nitrocefin reaction-positive beta-lactamase harboring Campylobacter jejuni isolate P854 by NCCLS agar doubling dilution method; format: functional
Method in brief: (§1)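 MICs of β-lactams by agar doubling dilution following the NCCLS (CLSI) Campylobacter Working Group procedure, with C. jejuni NCTC 11168 and C. coli NCTC 11366 as controls. Isolates were from UK poultry flocks. β-Lactamase status was set by Cj0299 PCR (281-bp amplimer) and by a nitrocefin colour change of sonicated lysate within 5 min, or within 30 min on repeat.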

Row | Compound | MIC
1 | CO[C@@]1(NC(=O)Cc2cccs2)C(=O)N2C(C(=O)O)=C(COC(N)=O)CS[C@@H]21 [CEFOXITIN] | 128 µg/mL (≈ 299 µM)

system: Campylobacter coli; test: Antibacterial activity against bla gene-positive and nitrocefin reaction-positive beta-lactamase harboring Campylobacter coli isolate P321 by NCCLS agar doubling dilution method; format: functional; method in brief: as §1

Row | Compound | MIC
2 | CO[C@@]1(NC(=O)Cc2cccs2)C(=O)N2C(C(=O)O)=C(COC(N)=O)CS[C@@H]21 [CEFOXITIN] | 64 µg/mL (≈ 150 µM)

system: Campylobacter jejuni; test: Antibacterial activity against Campylobacter jejuni isolate P1093 harboring blaOXA-61::cat gene by NCCLS agar doubling dilution method; format: functional
Method in brief: (§2)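 Agar doubling dilution MICs (NCCLS/CLSI Campylobacter Working Group method) against Cj0299-inactivated mutants. Mutants were made by transforming the C. jejuni isolate with pCI and selecting on Mueller-Hinton agar with 10 μg/ml chloramphenicol for 3–5 days. Chromosomal insertion was confirmed by PCR with Cj0299 and cat primers.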

Row | Compound | MIC
3 | CO[C@@]1(NC(=O)Cc2cccs2)C(=O)N2C(C(=O)O)=C(COC(N)=O)CS[C@@H]21 [CEFOXITIN] | 128 µg/mL (≈ 299 µM)

system: Campylobacter jejuni; test: Antibacterial activity against bla gene-positive and nitrocefin reaction-negative beta-lactamase harboring Campylobacter jejuni isolate P1698 by NCCLS agar doubling dilution method; format: functional; method in brief: as §1

Row | Compound | MIC
4 | CO[C@@]1(NC(=O)Cc2cccs2)C(=O)N2C(C(=O)O)=C(COC(N)=O)CS[C@@H]21 [CEFOXITIN] | 128 µg/mL (≈ 299 µM)

system: Campylobacter coli; test: Antibacterial activity against bla-positive and beta-lactamase-weakly positive Campylobacter coli isolate P1627 by NCCLS agar doubling dilution method; format: functional
Method in brief: (§3)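 MICs by agar doubling dilution per the NCCLS (now CLSI) Campylobacter Working Group method. Isolates came from UK chicken flocks (feces, ceca or farm environment), 2000–2006. C. jejuni NCTC 11168 and C. coli NCTC 11366 served as control strains. The ampicillin resistance cutoff was 8 μg/ml; BSAC/CLSI Enterobacteriaceae guidelines were used for other agents.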

Row | Compound | MIC
5 | CO[C@@]1(NC(=O)Cc2cccs2)C(=O)N2C(C(=O)O)=C(COC(N)=O)CS[C@@H]21 [CEFOXITIN] | 64 µg/mL (≈ 150 µM)

system: Campylobacter jejuni; test: Antibacterial activity against bla gene-negative and nitrocefin reaction-negative beta-lactamase harboring Campylobacter jejuni isolate P850 by NCCLS agar doubling dilution method; format: functional; method in brief: as §1

Row | Compound | MIC
6 | CO[C@@]1(NC(=O)Cc2cccs2)C(=O)N2C(C(=O)O)=C(COC(N)=O)CS[C@@H]21 [CEFOXITIN] | 256 µg/mL (≈ 599 µM)

system: Campylobacter jejuni; test: Antibacterial activity against bla gene-positive and nitrocefin reaction-positive beta-lactamase harboring Campylobacter jejuni isolate P1618 by NCCLS agar doubling dilution method; format: functional; method in brief: as §1

Row | Compound | MIC
7 | CO[C@@]1(NC(=O)Cc2cccs2)C(=O)N2C(C(=O)O)=C(COC(N)=O)CS[C@@H]21 [CEFOXITIN] | 256 µg/mL (≈ 599 µM)

system: Campylobacter jejuni; test: Antibacterial activity against bla gene-positive and nitrocefin reaction-positive beta-lactamase harboring Campylobacter jejuni isolate P338 by NCCLS agar doubling dilution method; format: functional; method in brief: as §3

Row | Compound | MIC
8 | CO[C@@]1(NC(=O)Cc2cccs2)C(=O)N2C(C(=O)O)=C(COC(N)=O)CS[C@@H]21 [CEFOXITIN] | 512 µg/mL (≈ 1200 µM)

system: Campylobacter jejuni; test: Antibacterial activity against Campylobacter jejuni isolate P270 harboring blaOXA-61::cat gene by NCCLS agar doubling dilution method; format: functional

Row | Compound | MIC
9 | CO[C@@]1(NC(=O)Cc2cccs2)C(=O)N2C(C(=O)O)=C(COC(N)=O)CS[C@@H]21 [CEFOXITIN] | 32 µg/mL (≈ 74.9 µM)

system: Campylobacter jejuni; test: Antibacterial activity against bla gene-positive and nitrocefin reaction-positive beta-lactamase harboring Campylobacter jejuni isolate P316 by NCCLS agar doubling dilution method; format: functional; method in brief: as §3

Row | Compound | MIC
10 | CO[C@@]1(NC(=O)Cc2cccs2)C(=O)N2C(C(=O)O)=C(COC(N)=O)CS[C@@H]21 [CEFOXITIN] | 128 µg/mL (≈ 299 µM)

system: Campylobacter coli; test: Antibacterial activity against bla gene-positive and nitrocefin reaction-positive beta-lactamase harboring Campylobacter coli isolate P1826 by NCCLS agar doubling dilution method; format: functional; method in brief: as §1

Row | Compound | MIC
11 | CO[C@@]1(NC(=O)Cc2cccs2)C(=O)N2C(C(=O)O)=C(COC(N)=O)CS[C@@H]21 [CEFOXITIN] | 128 µg/mL (≈ 299 µM)

system: Campylobacter jejuni; test: Antibacterial activity against bla gene-negative and nitrocefin reaction-negative beta-lactamase harboring Campylobacter jejuni isolate P835 by NCCLS agar doubling dilution method; format: functional; method in brief: as §1

Row | Compound | MIC
12 | CO[C@@]1(NC(=O)Cc2cccs2)C(=O)N2C(C(=O)O)=C(COC(N)=O)CS[C@@H]21 [CEFOXITIN] | 256 µg/mL (≈ 599 µM)

system: Campylobacter jejuni; test: Antibacterial activity against bla gene-positive and nitrocefin reaction-positive beta-lactamase harboring Campylobacter jejuni isolate P790 by NCCLS agar doubling dilution method; format: functional; method in brief: as §3

Row | Compound | MIC
13 | CO[C@@]1(NC(=O)Cc2cccs2)C(=O)N2C(C(=O)O)=C(COC(N)=O)CS[C@@H]21 [CEFOXITIN] | 64 µg/mL (≈ 150 µM)

system: Campylobacter coli; test: Antibacterial activity against Campylobacter coli by NCCLS agar doubling dilution method; format: functional
Method in brief: (§4)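 MICs by agar doubling dilution following the NCCLS (CLSI) Campylobacter Working Group procedure, applied to ampicillin- and amoxicillin-resistant isolates from UK chicken flocks (2000–2006). C. jejuni NCTC 11168 and C. coli NCTC 11366 served as control strains. Resistance was called at an ampicillin cutoff of 8 μg/ml. Other agents were judged against Enterobacteriaceae guidelines (BSAC, CLSI).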

Row | Compound | MIC50 | MIC90
14 | CO[C@@]1(NC(=O)Cc2cccs2)C(=O)N2C(C(=O)O)=C(COC(N)=O)CS[C@@H]21 [CEFOXITIN] | 128 µg/mL (≈ 299 µM) | > 256 µg/mL

system: Campylobacter jejuni; test: Antibacterial activity against bla gene-positive and nitrocefin reaction-positive beta-lactamase harboring Campylobacter jejuni isolate P1093 by NCCLS agar doubling dilution method; format: functional; method in brief: as §1

Row | Compound | MIC
15 | CO[C@@]1(NC(=O)Cc2cccs2)C(=O)N2C(C(=O)O)=C(COC(N)=O)CS[C@@H]21 [CEFOXITIN] | 128 µg/mL (≈ 299 µM)

system: Campylobacter jejuni; test: Antibacterial activity against bla gene-positive and nitrocefin reaction-negative beta-lactamase harboring Campylobacter jejuni NCTC 11168 by NCCLS agar doubling dilution method; format: functional; method in brief: as §1

Row | Compound | MIC
16 | CO[C@@]1(NC(=O)Cc2cccs2)C(=O)N2C(C(=O)O)=C(COC(N)=O)CS[C@@H]21 [CEFOXITIN] | 32 µg/mL (≈ 74.9 µM)

system: Campylobacter jejuni; test: Antibacterial activity against bla gene-positive and nitrocefin reaction-positive beta-lactamase harboring Campylobacter jejuni isolate P1650 by NCCLS agar doubling dilution method; format: functional; method in brief: as §1

Row | Compound | MIC
17 | CO[C@@]1(NC(=O)Cc2cccs2)C(=O)N2C(C(=O)O)=C(COC(N)=O)CS[C@@H]21 [CEFOXITIN] | 128 µg/mL (≈ 299 µM)

system: Campylobacter jejuni; test: Antibacterial activity against Campylobacter jejuni by NCCLS agar doubling dilution method; format: functional; method in brief: as §4

Row | Compound | MIC50 | MIC90
18 | CO[C@@]1(NC(=O)Cc2cccs2)C(=O)N2C(C(=O)O)=C(COC(N)=O)CS[C@@H]21 [CEFOXITIN] | 128 µg/mL (≈ 299 µM) | 256 µg/mL (≈ 599 µM)

system: Campylobacter jejuni; test: Antibacterial activity against bla gene-positive and nitrocefin reaction-positive beta-lactamase harboring Campylobacter jejuni isolate P286 by NCCLS agar doubling dilution method; format: functional; method in brief: as §3

Row | Compound | MIC
19 | CO[C@@]1(NC(=O)Cc2cccs2)C(=O)N2C(C(=O)O)=C(COC(N)=O)CS[C@@H]21 [CEFOXITIN] | 256 µg/mL (≈ 599 µM)

system: Campylobacter jejuni; test: Antibacterial activity against bla gene-positive and nitrocefin reaction-positive beta-lactamase harboring Campylobacter jejuni isolate P305 by NCCLS agar doubling dilution method; format: functional; method in brief: as §3

Row | Compound | MIC
20 | CO[C@@]1(NC(=O)Cc2cccs2)C(=O)N2C(C(=O)O)=C(COC(N)=O)CS[C@@H]21 [CEFOXITIN] | 128 µg/mL (≈ 299 µM)

system: Campylobacter jejuni; test: Antibacterial activity against bla gene-positive and nitrocefin reaction-positive beta-lactamase harboring Campylobacter jejuni isolate P285 by NCCLS agar doubling dilution method; format: functional; method in brief: as §3

Row | Compound | MIC
21 | CO[C@@]1(NC(=O)Cc2cccs2)C(=O)N2C(C(=O)O)=C(COC(N)=O)CS[C@@H]21 [CEFOXITIN] | 256 µg/mL (≈ 599 µM)

system: Campylobacter jejuni; test: Antibacterial activity against bla gene-negative and nitrocefin reaction-negative beta-lactamase harboring Campylobacter jejuni isolate P1962 by NCCLS agar doubling dilution method; format: functional; method in brief: as §1

Row | Compound | MIC
22 | CO[C@@]1(NC(=O)Cc2cccs2)C(=O)N2C(C(=O)O)=C(COC(N)=O)CS[C@@H]21 [CEFOXITIN] | 256 µg/mL (≈ 599 µM)

system: Campylobacter jejuni; test: Antibacterial activity against Campylobacter jejuni isolate P338 harboring blaOXA-61::cat gene by NCCLS agar doubling dilution method; format: functional; method in brief: as §2

Row | Compound | MIC
23 | CO[C@@]1(NC(=O)Cc2cccs2)C(=O)N2C(C(=O)O)=C(COC(N)=O)CS[C@@H]21 [CEFOXITIN] | 512 µg/mL (≈ 1200 µM)

system: Campylobacter jejuni; test: Antibacterial activity against bla gene-positive and nitrocefin reaction-positive beta-lactamase harboring Campylobacter jejuni isolate P1730 by NCCLS agar doubling dilution method; format: functional; method in brief: as §3

Row | Compound | MIC
24 | CO[C@@]1(NC(=O)Cc2cccs2)C(=O)N2C(C(=O)O)=C(COC(N)=O)CS[C@@H]21 [CEFOXITIN] | 256 µg/mL (≈ 599 µM)

system: Campylobacter jejuni; test: Antibacterial activity against bla gene-negative and nitrocefin reaction-positive beta-lactamase harboring Campylobacter jejuni isolate P843 by NCCLS agar doubling dilution method; format: functional; method in brief: as §1

Row | Compound | MIC
25 | CO[C@@]1(NC(=O)Cc2cccs2)C(=O)N2C(C(=O)O)=C(COC(N)=O)CS[C@@H]21 [CEFOXITIN] | 256 µg/mL (≈ 599 µM)

system: Campylobacter jejuni; test: Antibacterial activity against bla gene-positive and nitrocefin reaction-negative beta-lactamase harboring Campylobacter jejuni isolate P1699 by NCCLS agar doubling dilution method; format: functional; method in brief: as §1

Row | Compound | MIC
26 | CO[C@@]1(NC(=O)Cc2cccs2)C(=O)N2C(C(=O)O)=C(COC(N)=O)CS[C@@H]21 [CEFOXITIN] | 128 µg/mL (≈ 299 µM)
